TCR CD3 inh = human TCR-CD3 binding inhibition. TAMRA-labeled TCR probe fluorescence, biochemical. inhibition, % at 9.4 µM. 360,000 tested, 0.37% active. AID 651800; in the data active means inhibition above about 19%;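 further: recombinant mutant TCR 2C K166C tagged with TAMRA read by polarization; 0% = receptor in buffer alone and 100% = receptor with positive control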
HTRA1 inhibitor = HTRA1 (human) protease inhibition; inhibition, % at 5.96 µM; Q92743; recombinant HTRA1, FP-rhodamine activity-based probe, fluorescence polarization; 340,000 tested, 0.5% active; in the data active means inhibition above about 36%;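 further: 0% = enzyme with DMSO and 100% = wells lacking enzyme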
SIAE primary = inhibitors of human sialic acid acetylesterase SIAE; 370,000 tested, 0.69% active; inhibition, % at 9.66 µM; SIAE FP-Rh probe binding, fluorescence polarization; Q9HAT2; AID 1053197;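 active means inhibition above a cutoff: mean of compounds within the control limits plus 3 SD of those, cut at about 17% in these data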;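 further: 0% = plate median of compound wells and 100% = probe without SIAE protein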
mABHD4 FP = inhibits mouse alpha/beta hydrolase domain 4 | inhibition, % at 8.92 µM | 370,000 tested, 0.54% active | Q8VD66 | purified mABHD4, FP-Rh probe fluorescence polarization;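 active means inhibition exceeding the mean over every tested compound plus 3 SD, cut at about 30% in these data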;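 further: 0% = plate median of compound wells and 100% = S159A mutant with DMSO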
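assay system = mABHD4 protein | compound dosing = single nominal dose of 8.92 µM, 0.89% DMSO final | read-out basis = percent inhibition of probe binding, normalized to plate controls | schedule = Enzyme–compound pre-incubation 45 min, then probe 60 min, both 25 °C | detection = fluorescence polarization, excitation 525 nm, emission 598 nm, BODIPY TMR filters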
pPAFAH FP inh = inhibitors of human plasma PAF acetylhydrolase (pPAFAH); 330,000 tested, 1.5% active; Q13093; AID 463082; inhibition, % at 3.39 µM; recombinant pPAFAH, FP-rhodamine probe fluorescence polarization;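 active means inhibition above the mean inhibition across the screen plus 3 SD, cut at about 25% in these data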;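 further: inhibitors block binding of the rhodamine activity-based probe so polarization drops; 0% = enzyme with DMSO and 100% = wells lacking pPAFAH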
Target sequence (Q13093 whole entry, looked up): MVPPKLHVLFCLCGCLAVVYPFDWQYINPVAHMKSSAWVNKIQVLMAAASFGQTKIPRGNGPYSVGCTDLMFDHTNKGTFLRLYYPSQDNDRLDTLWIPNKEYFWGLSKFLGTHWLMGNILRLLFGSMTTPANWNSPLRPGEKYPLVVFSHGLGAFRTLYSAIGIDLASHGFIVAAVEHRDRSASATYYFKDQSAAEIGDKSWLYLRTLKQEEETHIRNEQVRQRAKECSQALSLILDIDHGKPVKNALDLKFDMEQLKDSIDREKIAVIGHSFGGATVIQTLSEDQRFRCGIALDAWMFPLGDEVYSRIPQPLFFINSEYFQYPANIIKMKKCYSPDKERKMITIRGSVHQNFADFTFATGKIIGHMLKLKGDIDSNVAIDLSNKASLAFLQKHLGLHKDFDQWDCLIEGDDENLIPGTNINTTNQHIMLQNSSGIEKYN
pPAFAH FP conf = pPAFAH (human) inhibition, confirmed | shares compounds with pPAFAH FP inh | recombinant pPAFAH, FP-Rh probe fluorescence polarization | inhibition, % at 3.39 µM | 2,300 tested, 72% active;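 active means mean inhibition of the triplicate above the hit cutoff set for the earlier primary screen, cut at about 25% in these data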;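 further: 0% = enzyme with DMSO and 100% = wells lacking pPAFAH enzyme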
Starred values were filed as active, the others as inactive; . = not tested or not shown. This is a sample that favours compounds with a hit; in the whole collection about 2.3% have one here.

SMILES | TCR CD3 inh | HTRA1 inhibitor | SIAE primary | mABHD4 FP | pPAFAH FP inh | pPAFAH FP conf
Cc1cc(O)ccc1Nc1cc(-c2cccc(N(C)C)c2)ncn1 | 0 | . | 13 | 6 | . | .
COC(=O)CCSc1cc(NCCOC(C)=O)c([N+](=O)[O-])c2nonc12 | 3 | 3 | -7 | 0 | 3 | .
COc1cc2c(NCCCCCCO[N+](=O)[O-])ncnc2c(OC)c1OC | -3 | . | 2 | 2 | . | .
Cc1cccc2c1NC(=O)/C2=C\C(=O)c1cccs1 | 6 | -4 | 5 | 13 | 3 | .
CCCCC1CC(/C(C)=N/NC(N)=O)OC1=O (stereo not drawn) | -7 | 0 | -6 | -7 | 58* | 2
CC(C)=CCC/C(C)=C/CNC(=O)C[C@H]1C[C@H](C(=O)N2CCOCC2)[C@@]2(CCC3CCCC3)c3[nH]c4cc(CCC(=O)N(C)C)ccc4c3CCN2C1=O | 2 | 10 | 3 | -1 | 39* | 27*
COC(=O)[C@]12C[C@H](CC(=O)N3CCCCC3)C(=O)N(CCc3ccc(OC)c(OC)c3)C1=C[C@H](C(C)C)O[C@@H]2C1CC1 | . | . | 5 | 6 | . | .
CCOC(=O)Cc1cc(=O)n(-c2nc3ccccc3s2)[nH]1 | 16 | 49* | 10 | 4 | 41* | -3
COc1cc(/C=C2/SC(=S)N(Cc3ccccc3)C2=O)ccc1OCC(=O)O | 2 | -59 | -9 | -14 | 49* | 28*
CCCNC(=O)c1ccc(N2CC3CC(C2)c2cccc(=O)n2C3)c(NC(=O)Nc2ccc(CC)cc2)c1 (stereo not drawn) | 7 | -6 | 9 | 13 | 88* | 92*
C#Cc1cccc(OCC(C)CN2CCC(C(O)(c3ccccc3)c3ccccc3)CC2)c1 (stereo not drawn) | . | . | -2 | 8 | . | .
CCc1c(C)nc2ncnn2c1N1CCCC(C(=O)NCc2ccco2)C1 (stereo not drawn) | 3 | -3 | -3 | 7 | 57* | 4
O=C1NC(=S)S/C1=C\c1ccc(SCc2ccco2)o1 | . | 20 | . | . | 69* | 55*
O=C1C(Cl)=C(Nc2ccccc2O)C(=O)N1c1ccccc1 | 8 | 8 | 4 | 28 | 15 | .
Cc1cccc(N=C2NC(=O)/C(=C/C=C/c3ccco3)S2)c1 | -11 | 11 | 15 | -1 | 50* | 25*
Cc1cc(N(C)C)ccc1[N+](=O)[O-] | 1 | 3 | -2 | 0 | 0 | .
CS(=O)(=O)c1ccc(OC[C@@H](O)CN2CCC(C(O)(c3ccccc3)c3ccccc3)CC2)cc1 | . | . | 0 | 4 | . | .
COc1ccc(-c2oc3c(c2C#CC(C)(C)O)C(OC)CCC3)cc1 (stereo not drawn) | 4 | . | 0 | -2 | . | .
CCOc1ccccc1C(=O)N1CCC(Oc2cccnc2)CC1 | . | . | 3 | 1 | . | .
Cc1oc2ccc(O)cc2c1C(=O)c1ccc([N+](=O)[O-])cc1 | 4 | -2 | 3 | 8 | 1 | .
CCCCCCCC(=O)NNC(=O)c1c(O)c2ccccc2[nH]c1=O | 15 | 4 | 1 | 0 | 1 | .
CC(=O)c1cccc(NC(=S)NC(=O)c2ccccc2Cl)c1 | 1 | 3 | 3 | 4 | 2 | .
CCC(C)c1ccccc1NC(=O)COC(=O)c1ccc2[nH]c3c(c2c1)CCCC3 (stereo not drawn) | 4 | -42 | -7 | -15 | 38* | 29*
CN(CCCOC(=O)c1cccs1)C1CN(Cc2cn(Cc3ccccc3Cl)nn2)S(=O)(=O)C1 (stereo not drawn) | . | . | -2 | -2 | . | .
COc1cc(-c2nc(-c3cccnc3)no2)cc(OC)c1OC | 8 | 1 | 0 | -6 | 40* | 2
SMILES | TCR CD3 inh | HTRA1 inhibitor | SIAE primary | mABHD4 FP | pPAFAH FP inh | pPAFAH FP conf
C=CCN1C(=O)[C@@H](CC(=O)N2CCC(c3ccccc3)CC2)[C@]2(C(=O)OC)CCCCC=C12 | . | . | 3 | 0 | . | .
CCOc1cc(CNc2ccc(O)cc2)ccc1OCc1ccc(Cl)cc1Cl | . | 62* | . | . | 36* | 22
OC[C@@H]1CN(Cc2cccnc2)C[C@H](n2cnc3c(N4CCCC4)ncnc32)O1 | 2 | . | -2 | -12 | . | .
CCCCCC(=O)Cc1cc(O)cc2c1C(=O)Oc1cc(O)c(C(=O)O)c(CCCCC)c1O2 | . | . | . | . | 43* | 59*
COc1ncc(-c2c(-c3ccccc3OC)sc3ccccc23)cn1 | -8 | . | -2 | -12 | . | .
O=S1(=O)N=C(N/N=C/c2ccccn2)c2ccccc21 | -3 | 2 | -4 | -12 | 76* | 2
O=c1oc2c(O)c(O)cc3c(=O)oc4c(O)c(O)cc1c4c23 | . | 23 | . | . | 93* | 92*

Screening results deposited in PubChem BioAssay by The Scripps Research Institute Molecular Screening Center.
